# Tests used:
# [1] = tested on: Trypanosoma brucei gambiense; assay: Trypanocidal activity against Trypanosoma brucei gambiense assessed as reduction in intracellular ATP production incubated for 72 hrs by CellTiter-Glo luminescent cell viability assay; type: functional, organism-based
# Summary of the method: (§1)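 Bloodstream trypanosomes in 96-well culture were exposed to compound in 5-fold serial dilutions from 25 µg/mL to 1.6 ng/mL for 72 h. Seeding and temperature: T. b. brucei, T. b. gambiense and T. b. rhodesiense at 5×10^3 cells/mL and 37 °C; T. evansi at 1×10^4 cells/mL and 37 °C; T. congolense at 2×10^5 cells/mL and 33 °C. Viability was read as intracellular ATP by CellTiter-Glo luminescence. Three replicates; IC50 calculated.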
# [2] = Selectivity index, ratio of IC50 for cytotoxicity against bovine MDBK cells to IC50 for Trypanocidal activity against Trypanosoma brucei brucei; conditions: cattle
# [3] = Selectivity ratio of IC50 for trypanocidal activity against Trypanosoma congolense to trypanocidal activity against Trypanosoma evansi; type: functional
# Trypanosoma congolense = assay: Trypanocidal activity against Trypanosoma congolense assessed as reduction in intracellular ATP production incubated for 72 hrs by CellTiter-Glo luminescent cell viability assay; type: functional, organism-based; summary of the method: as §1
# [4] = Selectivity index, ratio of IC50 for cytotoxicity against bovine MDBK cells to IC50 for Trypanocidal activity against Trypanosoma brucei rhodesiense
# Trypanosoma evansi = assay: Trypanocidal activity against Trypanosoma evansi assessed as reduction in intracellular ATP production incubated for 72 hrs by CellTiter-Glo luminescent cell viability assay; type: functional, organism-based; summary of the method: as §1
# [5] = Selectivity index, ratio of IC50 for cytotoxicity against bovine MDBK cells to IC50 for Trypanocidal activity against Trypanosoma congolense
# [6] = tested on: Trypanosoma brucei brucei; assay: Trypanocidal activity against Trypanosoma brucei brucei assessed as reduction in intracellular ATP production incubated for 72 hrs by CellTiter-Glo luminescent cell viability assay; type: functional, organism-based; summary of the method: as §1
# [7] = tested on: Trypanosoma brucei rhodesiense; assay: Trypanocidal activity against Trypanosoma brucei rhodesiense assessed as reduction in intracellular ATP production incubated for 72 hrs by CellTiter-Glo luminescent cell viability assay; type: functional, organism-based; summary of the method: as §1
# [8] = Selectivity index, ratio of IC50 for cytotoxicity against bovine MDBK cells to IC50 for Trypanocidal activity against Trypanosoma evansi
# [9] = Selectivity index, ratio of IC50 for cytotoxicity against bovine MDBK cells to IC50 for Trypanocidal activity against Trypanosoma brucei gambiense; conditions: cattle
# MDBK cells (Bos taurus) = assay: Cytotoxicity against bovine MDBK cells assessed as reduction in cell viability incubated for 72 hrs by CCK8 assay
Structure (SMILES),IC50 [1] [µM],selectivity ratio [2],Ratio IC50 [3],IC50 (Trypanosoma congolense) [µM],selectivity ratio [4],IC50 (Trypanosoma evansi) [µM],selectivity ratio [5],IC50 [6] [µM],IC50 [7] [µM],selectivity ratio [8],selectivity ratio [9],IC50 (MDBK cells (Bos taurus)) [µM]
Oc1ccccc1-c1coc(-c2cccc(O)c2O)n1,1.6,7.5,2,0.85,6.4,0.42,11,1.3,1.5,23,6.1,9.7
COc1cccc(-c2ncc(-c3ccccc3N)o2)c1OC,46.2,0.8,,9.1,0.77,105,5.2,59.8,62.1,0.45,1,47.6
Oc1ccc(O)c(-c2cnc(-c3ccccc3)o2)c1,17.8,0.36,,4.7,0.42,12.2,1.6,20.6,18.1,0.61,0.42,7.5
COc1cccc(-c2cnc(-c3ccc(OC)c(OC)c3OC)o2)c1OC,63.1,> 4.2,,51.3,> 4.2,19.9,> 5.3,64.1,64.5,> 14,> 4.3,> 269
COc1ccccc1-c1nnc(-c2cccc(OC)c2OC)s1,22.1,> 10,,3.8,> 11,28.1,> 80,29.8,27.2,> 11,> 14,> 305
Oc1ccc(O)c(-c2cnc(-c3cc(O)ccc3O)o2)c1,78.3,0.41,,8.6,0.31,44.4,2.6,54.7,72.1,0.51,0.29,22.7
COc1cccc(-c2ncc(-c3ccccc3OCc3ccccc3)o2)c1OC,16.2,6.3,,7.7,6.2,16.7,13,15.5,15.8,5.8,6,97.6
COc1cccc(-c2ncc(-c3ccccc3C)o2)c1OC,40,1.5,,3,1.4,36,19,39.1,40,1.6,1.4,56.9
Oc1ccc(O)c(-c2ncc(-c3ccccc3O)o2)c1,80.9,3,,9.5,0.92,22.2,8.2,25.9,84.2,3.5,0.96,77.4
CC(=O)Oc1ccccc1-c1cnc(-c2cccc(OC(C)=O)c2OC(C)=O)o1,6.5,1.2,,0.8,2.1,5.6,6.6,4.6,2.5,0.96,0.82,5.3
